Test results: ChEMBL document CHEMBL2331335, “Synthesis of hemslecin A derivatives: a new class of hepatitis B virus inhibitors” (Bioorg Med Chem Lett, 2013)

Columns and labels:
[1] = Selectivity index, ratio of CC50 for human HepG2.2.15 cells to IC50 for HBV infected in human HepG2.2.15 cells assessed as inhibition of viral DNA replication; format: functional
Outline: (§1)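 Selectivity index was calculated as CC50 (HepG 2.2.15 cytotoxicity) divided by IC50 for the given marker (HBV DNA replication, HBeAg or HBsAg), all measured in HepG 2.2.15 cells.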

[2] = tested on: Hepatitis B virus; assay: Antiviral activity against HBV infected in human HepG2.2.15 cells assessed as inhibition of viral DNA replication; format: functional, organism-based; settings: HepG2 2.2.15
Outline: (§2)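 Assayed in HBV-producing HepG 2.2.15 cells, with tenofovir as positive control. HBsAg, HBeAg and HBV DNA replication were each measured, and IC50 was taken as the compound concentration giving 50% inhibition of the given marker.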

[3] = Selectivity index, ratio of CC50 for human HepG2.2.15 cells to IC50 for HBV infected in human HepG2.2.15 cells assessed as inhibition of viral e antigen production; format: functional; outline: as §1
[4] = tested on: Hepatitis B virus; assay: Antiviral activity against HBV infected in human HepG2.2.15 cells assessed as inhibition of viral e antigen production; format: functional, organism-based; settings: HepG2 2.2.15; outline: as §2
[5] = Selectivity index, ratio of CC50 for human HepG2.2.15 cells to IC50 for HBV infected in human HepG2.2.15 cells assessed as inhibition of viral surface antigen production; format: functional; outline: as §1
[6] = tested on: Hepatitis B virus; assay: Antiviral activity against HBV infected in human HepG2.2.15 cells assessed as inhibition of viral surface antigen production; format: functional, organism-based; settings: HepG2 2.2.15; outline: as §2
[7] = Cytotoxicity against human HepG2.2.15 cells; format: cell-based, HepG2 2.2.15
Outline: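 Cytotoxicity was tested in HepG 2.2.15 cells alongside the anti-HBV assay. CC50 was taken as the compound concentration required to destroy 50% of the cells.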

SMILES	Ratio CC50/IC50 [1]	IC50 [2] [µM]	Ratio CC50/IC50 [3]	IC50 [4] [µM]	Ratio CC50/IC50 [5]	IC50 [6] [µM]	CC50 [7] [µM]
CCOCC(=O)O[C@H]1C[C@@H]2C(=CC[C@@H]3[C@@]2(C)C(=O)C[C@]2(C)[C@@H]([C@@](C)(O)C(=O)CCC(C)(C)O)[C@H](OC(=O)COCC)C[C@@]32C)C(C)(C)[C@@H]1OC(=O)COCC	2.2	84.6	<1	> 184	1.8	101	184
CC(C)(O)CCC(=O)[C@](C)(O)[C@H]1[C@H](O)C[C@@]2(C)[C@@H]3CC=C4[C@@H](C[C@H](O)[C@@H](O)C4(C)C)[C@]3(C)C(=O)C[C@]12C	1.9	31.4	<1	> 60.6	<1	> 60.6	60.6
